Data reported in ChEMBL document CHEMBL1152901, “The synthesis and biological evaluation of para-substituted phenolic N-alkyl carbamates as endocannabinoid hydrolyzing enzyme inhibitors” (Eur J Med Chem, 2009).
Active and inactive are the calls of the source. The rule behind the calls is not given here.

Assays:
[1] = biological target: T1, Monoglyceride lipase (Rattus norvegicus, UniProt Q8R431); experiment: Inhibition of MGL in Wistar rat cerebral membrane by HPLC; format: cell membranes
T1 sequence (Q8R431 whole entry): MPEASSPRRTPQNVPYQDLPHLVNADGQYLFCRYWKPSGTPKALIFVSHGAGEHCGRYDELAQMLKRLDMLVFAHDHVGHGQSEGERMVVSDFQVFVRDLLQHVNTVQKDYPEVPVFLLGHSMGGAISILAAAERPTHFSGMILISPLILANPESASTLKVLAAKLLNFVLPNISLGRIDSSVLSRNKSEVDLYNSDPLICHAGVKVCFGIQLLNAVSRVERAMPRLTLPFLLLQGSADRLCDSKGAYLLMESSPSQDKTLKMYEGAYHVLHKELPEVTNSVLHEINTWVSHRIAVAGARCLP
Procedure, shortened: (§1)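 Incubation is 90 min at 25 °C with 5 µg protein, 50 µM 2-AG, 100 mM NaCl and 5 mM MgCl2. The reaction is stopped with acidified acetonitrile (pH 3.0). 2-AG, 1(3)-AG and arachidonic acid are quantified by reversed-phase HPLC with UV at 211 nm. IC50 comes from a variable-slope fit, three experiments in duplicate; percentages are the mean of two in duplicate.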

[2] = biological target: T2, Fatty-acid amide hydrolase 1 (Rattus norvegicus, UniProt P97612); experiment: Inhibition of FAAH in Wistar rat cerebral membrane by liquid scintillation counting; format: cell membranes
T2 sequence (P97612 whole entry): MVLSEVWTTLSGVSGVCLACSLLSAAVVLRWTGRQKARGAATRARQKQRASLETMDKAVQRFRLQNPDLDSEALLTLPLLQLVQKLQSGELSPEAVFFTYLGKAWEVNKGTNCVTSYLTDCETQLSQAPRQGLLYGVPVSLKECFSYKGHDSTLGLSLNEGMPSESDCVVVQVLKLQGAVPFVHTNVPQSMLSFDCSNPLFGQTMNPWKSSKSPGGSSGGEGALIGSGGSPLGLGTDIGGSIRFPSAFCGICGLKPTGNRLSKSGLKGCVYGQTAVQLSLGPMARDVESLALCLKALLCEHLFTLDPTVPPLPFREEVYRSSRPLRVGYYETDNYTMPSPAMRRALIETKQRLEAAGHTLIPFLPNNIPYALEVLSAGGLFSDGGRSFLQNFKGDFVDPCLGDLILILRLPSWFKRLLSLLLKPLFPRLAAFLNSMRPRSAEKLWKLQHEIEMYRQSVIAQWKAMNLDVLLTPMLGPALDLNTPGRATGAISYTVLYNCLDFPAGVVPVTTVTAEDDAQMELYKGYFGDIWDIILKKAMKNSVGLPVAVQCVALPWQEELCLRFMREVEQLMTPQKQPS
Procedure, shortened: (§2)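 Rat brain homogenate (10,000g supernatant from male Wistar forebrain, 8 weeks old), 18 µg protein, preincubated with inhibitor in DMSO (≤5% v/v) for 10 min at 37 °C in 0.1 M potassium phosphate pH 7.4 with 0.5% fatty-acid-free BSA. Then 2 µM AEA carrying [ethanolamine-1-3H]AEA is added for 10 min at 37 °C. The reaction is stopped with ethyl acetate and aqueous [3H]ethanolamine is counted. IC50 comes from a variable-slope sigmoidal fit, three experiments in duplicate; single-point values are the mean of two experiments in duplicate.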

[3] = biological target: T3, Monoglyceride lipase (Rattus norvegicus) (UniProt Q8R431); experiment: Inhibition of MGL in Wistar rat cerebral membrane assessed as residual activity at 1 mM by HPLC; values are per cent of control
T3 sequence (whole entry): T1 sequence (Q8R431 whole entry)

[4] = biological target: T4, Fatty-acid amide hydrolase 1 (Rattus norvegicus) (UniProt P97612); experiment: Inhibition of FAAH in Wistar rat cerebral membrane at 0.1 uM by liquid scintillation counting; format: cell membranes; procedure, shortened: as §2
T4 sequence (whole entry): T2 sequence (P97612 whole entry)

[5] = biological target: T3, Monoglyceride lipase (Rattus norvegicus); experiment: Inhibition of MGL in Wistar rat cerebral membrane at 100 uM by HPLC; format: cell membranes; procedure, shortened: as §1
[6] = biological target: T3, Monoglyceride lipase (Rattus norvegicus); settings: Wistar, 100 uM
[7] = biological target: Monoglyceride lipase (Homo sapiens) (UniProt Q99685); experiment: Inhibition of MGL in human recombinant MGL
[8] = biological target: T2, Fatty-acid amide hydrolase 1; experiment: Inhibition of FAAH-mediated anandamide hydrolysis in rat brain membrane; format: cell membranes
[9] = biological target: T3, Monoglyceride lipase (Rattus norvegicus); experiment: Inhibition of MGL in Wistar rat cerebral membrane at 30 uM by HPLC; format: cell membranes; procedure, shortened: as §1
[10] = biological target: Monoglyceride lipase (Rattus norvegicus) (UniProt Q8R431); experiment: Inhibition of MGL 2-AG hydrolysis in rat cerebellar membranes by liquid scintillation counting
[11] = biological target: T4, Fatty-acid amide hydrolase 1 (Rattus norvegicus); experiment: Irreversible inhibition of FAAH in Wistar rat brain homogenate at 246 nM by liquid scintillation counting; format: tissue-based
[12] = biological target: T2, Fatty-acid amide hydrolase 1; experiment: Inhibition of FAAH-mediated hydrolysis of [3H]anandamide in rat RBL2H3 cells; format: cell-based, RBL-2H3
Procedure, shortened: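 RBL2H3 cells are preincubated 10 min at 37 °C with compound with or without URB597. [ethanolamine-1-3H]AEA is then added at 100 nM and incubated a further 20 min at 37 °C, and hydrolysis is measured. Data are means, n = 5, analysed by repeated-measures one-way ANOVA with Dunnett's test.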

[13] = biological target: T4, Fatty-acid amide hydrolase 1 (Rattus norvegicus); experiment: Inhibition of FAAH-mediated uptake of [3H]anandamide in rat RBL2H3 cells; format: cell-based; settings: RBL-2H3
Procedure, shortened: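 RBL2H3 cells are preincubated 10 min at 37 °C with compound with or without URB597. [arachidonoyl-3H]AEA is then added at 100 nM and incubated a further 10 min at 37 °C. Wells without cells serve as a comparison. Data are means, n = 4, analysed by repeated-measures one-way ANOVA with Dunnett's test.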

[14] = biological target: T3, Monoglyceride lipase (Rattus norvegicus); experiment: Inhibition of MGL in Wistar rat cerebral membrane at 1 mM by HPLC; format: cell membranes
Procedure, shortened: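 Rat cerebellar membranes were prepared by sucrose homogenisation, differential centrifugation and washing. […] Reactions were stopped with acidified acetonitrile (pH 3.0). 2-AG, 1(3)-AG and arachidonic acid were quantified by reversed-phase HPLC (UV 211 nm peak areas). Remaining activity is reported.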

[15] = biological target: T5, Monoglyceride lipase (Homo sapiens) (UniProt Q99685); experiment: Irreversible inhibition of human MGL at 0.3 uM by liquid scintillation counting
T5 sequence (whole entry): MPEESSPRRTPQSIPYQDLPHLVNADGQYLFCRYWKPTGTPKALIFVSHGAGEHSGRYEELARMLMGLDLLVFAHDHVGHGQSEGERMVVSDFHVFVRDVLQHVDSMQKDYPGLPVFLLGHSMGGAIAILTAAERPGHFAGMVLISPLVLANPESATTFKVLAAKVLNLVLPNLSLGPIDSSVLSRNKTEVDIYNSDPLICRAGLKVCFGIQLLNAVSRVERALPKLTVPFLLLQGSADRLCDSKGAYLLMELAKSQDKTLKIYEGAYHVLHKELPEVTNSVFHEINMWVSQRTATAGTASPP
Procedure, shortened: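 Reversibility was tested on human recombinant MGL. The enzyme was preincubated with inhibitor at 50-fold the activity-assay enzyme level, then diluted […] into Tris-HCl pH 7.4/EDTA buffer with 50 μM 2-OG including [³H]2-OG. Samples taken at 0–60 min were stopped with cold ethyl acetate, and aqueous [³H]glycerol was counted by liquid scintillation. Activity was compared with DMSO vehicle over three independent experiments in duplicate.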

| Compound | IC50 [1] [nM] | IC50 [2] [nM] | further results |
| --- | --- | --- | --- |
| Cc1ccc(CNC(=O)Oc2ccc(C3=NCCS3)cc2)cc1 | 94000 | 280 | – |
| O=C(NC1CCCC1)Oc1ccc(C2=NCCO2)cc1 | 11000 | 100 | residual activity [3]: 21% |
| CCCCCCCCCCCCNC(=O)Oc1ccc(C(=O)OC)cc1 | 2800 | – | – |
| COC(=O)c1ccc(OC(=O)NC2CCCCC2)cc1 | 14000 | – | inhibition [4]: 41% |
| CCCCCCNC(=O)Oc1ccc(C(=O)OC)cc1 | 35000 | – | – |
| CC(C)(C)NC(=O)Oc1ccc(C2=NCCS2)cc1 | – | 7000 | inhibition [5]: inactive |
| CCCCNC(=O)Oc1ccc(C(=O)OC)cc1 | – | – | inhibition [4]: 35% |
| CCCCCCNC(=O)Oc1ccc(C2=NCCS2)cc1 | – | 8.2 | – |
| CCCCCCNC(=O)Oc1ccc(Br)cc1 | – | – | residual activity [3]: 16% |
| CCCNC(=O)Oc1ccc(C2=NCCS2)cc1 | 46000 | 1700 | residual activity [3]: 6% |
| CCCCCCNC(=O)Nc1ccc(-c2csnn2)cc1 | – | – | inhibition [5]: inactive; inhibition [4]: 9% |
| CCCCNC(=O)Oc1ccc(-c2csnn2)cc1 | – | 160 | inhibition [5]: 46%; residual activity [3]: 22% |
| COc1ccc(CNC(=O)Oc2ccc(C3=NCCS3)cc2)cc1 | 46000 | 320 | residual activity [3]: 21% |
| O=C(NC1CCCCC1)Oc1ccc([N+](=O)[O-])cc1 | 19000 | – | inhibition [4]: 25% |
| O=C(NC1CCCC1)Oc1ccc(-c2csnn2)cc1 | – | 20 | – |
| CCCCNC(=O)Oc1ccc(OC)cc1 | – | – | inhibition [4]: 5% |
| O=C(NC1CCCCC1)Oc1ccc(-c2csnn2)cc1 | – | 21 | inhibition [5]: 28% |
| O=C(NCc1ccccc1)Oc1ccc(C2=NCCS2)cc1 | 42000 | 290 | – |
| O=C(NC1CCCCC1)Oc1ccc(C2=NCCS2)cc1 | 27000 | 100 | – |
| O=C(NC1CCCC1)Oc1ccc(C2=NCCS2)cc1 | 11000 | 130 | – |
| CCCCCCNC(=O)Oc1ccc(C(=O)OC)cc1C | – | 55 | – |
| CCCCCCCCCCCCNC(=O)Oc1ccccc1 | – | – | inhibition [5]: 36% |
| CCCCCCNC(=O)Oc1ccc(C(=O)OC)cc1I | – | 24 | – |
| CCCCNC(=O)Oc1ccc(C2=NCCS2)cc1 | 31000 | 520 | residual activity [6]: 54% |

| Compound | IC50 [1] [nM] | IC50 [2] [nM] | further results |
| --- | --- | --- | --- |
| CCCCCCCCCCCCNC(=O)Oc1ccccc1-c1csnn1 | – | 50 | IC50 [7]: 18000 nM |
| CCCCNC(=O)Oc1cccc(-c2csnn2)c1 | – | 6.9 | – |
| Cc1ccc(CNC(=O)Oc2ccc(C3=NCCO3)cc2)cc1 | 125000 | 180 | residual activity [3]: 6% |
| O=C(NCc1ccccc1)Oc1ccc(-c2csnn2)cc1 | – | 44 | residual activity [3]: 22% |
| CCNC(=O)Oc1ccc(C2=NCCS2)cc1 | 102000 | 15000 | residual activity [3]: 12% |
| CCCCCCNC(=O)Oc1ccc(-c2csnn2)cc1 | 11000 | 19 | – |
| Cc1ccccc1CNC(=O)Oc1ccc(C2=NCCO2)cc1 | 35000 | 34 | residual activity [3]: 12% |
| CCCCCCCCCCCCNC(=O)Oc1ccc(C2=NCCS2)cc1 | – | 6.3 | – |
| O=C(Nc1ccc([N+](=O)[O-])cc1)OC1CCCCC1 | – | – | inhibition [5]: inactive; inhibition [4]: 9% |
| Cc1ccccc1CNC(=O)Oc1ccc(C2=NCCS2)cc1 | 46000 | 62 | – |
| O=C(Nc1ccc(-c2ccccc2)cc1)OC1CCCCC1 | – | 108000 | IC50 [8]: 17000 nM |
| CCCCCCCCCCCCNC(=O)Oc1cccc(-c2csnn2)c1 | – | 0.24 | inhibition [9]: 57%; residual activity [3]: 13% |
| CCCCC/C=C\C/C=C\C/C=C\C/C=C\CCCCN1C(=O)C=CC1=O | – | – | IC50 [10]: 140 nM |
| CCCCNC(=O)Oc1ccc(C2=NCCO2)cc1 | 34000 | 120 | – |
| CCCCNC(=O)Oc1ccc(C#N)cc1 | – | – | inhibition [4]: 25% |
| CCCCCCNC(=O)Oc1ccc(C(=O)OC)cc1OC | – | 5.5 | – |
| CCCCCCCCCCCCNC(=O)Oc1ccc(-c2csnn2)cc1 | 1900 | 12 | Activity [11]: Active; IC50 [12]: 82 nM; Activity [13]: Active |
| CCCCCCNC(=O)Oc1c(C(C)(C)C)cc(C(=O)OC)cc1C(C)(C)C | – | – | inhibition [4]: 4% |
| CCCCCCNC(=O)Oc1ccc(C)cc1 | – | – | inhibition [4]: 27% |
| NC(=O)c1cccc(-c2cccc(OC(=O)NC3CCCCC3)c2)c1 | – | – | inhibition [14]: 30%; Activity [15]: Active |
| CCCCNC(=O)Oc1ccc([N+](=O)[O-])cc1 | – | – | inhibition [4]: 16% |
| O=C(NCCc1ccccc1)Oc1ccc(C2=NCCS2)cc1 | 28000 | 38 | – |
| CCCCNC(=O)Oc1ccccc1-c1csnn1 | – | – | inhibition [4]: inactive |
| CCCCCCNC(=O)Oc1ccccc1 | – | – | inhibition [5]: 41% |
